The source of these data is ChEMBL document CHEMBL4190391 (J Med Chem, 2018).

Chain of Protease (Q9YQ12 whole entry): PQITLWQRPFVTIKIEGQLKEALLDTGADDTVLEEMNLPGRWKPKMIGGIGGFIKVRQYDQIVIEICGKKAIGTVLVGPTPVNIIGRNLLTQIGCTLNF

The first test addresses Protease (Human immunodeficiency virus 1, UniProt Q9YQ12). In words: Inhibition of wild type HIV-1 NL4-3 protease expressed in Escherichia coli Rosetta (DE3)pLysS using Ac-Thr-Ile-Nle-Nle-Gln-Arg-NH2 as substrate by fluorescence assay.
Conditions: not given
Regarding `COc1ccc(S(=O)(=O)N(CC(C)C)C[C@@H](O)[C@H](Cc2ccccc2)NC(=O)O[C@H]2C[C@H]3CCO[C@H]4OC[C@@H]2[C@@H]34)cc1`, affinity was put at a Ki of 0.005 nM. This lies in the picomolar range.

In the case of `COc1ccc(S(=O)(=O)N(CC(C)C)C[C@@H](O)[C@H](Cc2ccccc2)NC(=O)O[C@@H]2C[C@@H]3CO[C@@H]4OCC[C@H]2[C@H]34)cc1`, the Ki (commonly a dissociation constant, usually derived from enzyme kinetics or from competition with a known ligand) came out at 0.008 nM.

On to `COc1ccc(S(=O)(=O)N(CC(C)C)C[C@@H](O)[C@H](Cc2ccccc2)NC(=O)O[C@@H]2C[C@@H]3CO[C@@H]4CCC[C@H]2[C@H]34)cc1`, for which affinity was put at a Ki of 4.55 nM.

Take `COC[C@@H]1C[C@@H]2[C@H]3[C@H](CO[C@H]3O1)C[C@@H]2OC(=O)N[C@@H](Cc1ccccc1)[C@H](O)CN(CC(C)C)S(=O)(=O)c1ccc(OC)cc1`: affinity was put at a Ki of 0.09 nM.

As to `COc1ccc(S(=O)(=O)N(CC(C)C)C[C@@H](O)[C@H](Cc2ccccc2)NC(=O)O[C@H]2C[C@H]3CO[C@H]4O[C@H](C)C[C@@H]2[C@@H]34)cc1`, the Ki was 0.05 nM.

`CC(C)CN(C[C@@H](O)[C@H](Cc1cc(F)cc(F)c1)NC(=O)O[C@@H]1C[C@@H]2CO[C@@H]3OCC[C@H]1[C@H]23)S(=O)(=O)c1ccc2nc(NC3CC3)sc2c1` yielded a Ki of 0.002 nM.

`CC(C)CN(C[C@@H](O)[C@H](Cc1ccccc1)NC(=O)O[C@@H]1C[C@@H]2CO[C@@H]3OCC[C@H]1[C@H]23)S(=O)(=O)c1ccc2nc(NC3CC3)sc2c1` yielded a Ki of 0.5 nM.

`COc1ccc(S(=O)(=O)N(CC(C)C)C[C@@H](O)[C@H](Cc2ccccc2)NC(=O)O[C@H]2C[C@H]3CO[C@H]4OCC[C@@H]2[C@@H]34)cc1` returned a Ki of 0.045 nM.

The subject of another test is Human immunodeficiency virus 1. The test can be described thus: Antiviral activity against HIV-1 LAI infected in human MT2 cells. The note with it: Human immunodeficiency virus 1, LAI. Type of test: functional, organism-based.
In the case of `COc1ccc(S(=O)(=O)N(CC(C)C)C[C@@H](O)[C@H](Cc2ccccc2)NC(=O)O[C@H]2C[C@H]3CCO[C@H]4OC[C@@H]2[C@@H]34)cc1`, the IC50 (usually the concentration that inhibits the measured activity by half) came to 29 nM.

In turn, `COc1ccc(S(=O)(=O)N(CC(C)C)C[C@@H](O)[C@H](Cc2ccccc2)NC(=O)O[C@@H]2C[C@@H]3CO[C@@H]4OCC[C@H]2[C@H]34)cc1` displayed an IC50 of 9 nM.

In the case of `COc1ccc(S(=O)(=O)N(CC(C)C)C[C@@H](O)[C@H](Cc2ccccc2)NC(=O)O[C@@H]2C[C@@H]3CO[C@@H]4CCC[C@H]2[C@H]34)cc1`, the IC50 was over 1000 nM.

In turn, `COC[C@@H]1C[C@@H]2[C@H]3[C@H](CO[C@H]3O1)C[C@@H]2OC(=O)N[C@@H](Cc1ccccc1)[C@H](O)CN(CC(C)C)S(=O)(=O)c1ccc(OC)cc1` came in with an IC50 of 248 nM.

On to `COc1ccc(S(=O)(=O)N(CC(C)C)C[C@@H](O)[C@H](Cc2ccccc2)NC(=O)O[C@H]2C[C@H]3CO[C@H]4O[C@H](C)C[C@@H]2[C@@H]34)cc1`, for which the IC50 worked out at 130 nM. Against the preceding compound, the IC50 is about 1.9-fold lower.

`CC(C)CN(C[C@@H](O)[C@H](Cc1cc(F)cc(F)c1)NC(=O)O[C@@H]1C[C@@H]2CO[C@@H]3OCC[C@H]1[C@H]23)S(=O)(=O)c1ccc2nc(NC3CC3)sc2c1` showed an IC50 of 0.027 nM. Against the preceding compound, the IC50 is about 4800-fold lower.

Turning to `CC(C)CN(C[C@@H](O)[C@H](Cc1ccccc1)NC(=O)O[C@@H]1C[C@@H]2CO[C@@H]3OCC[C@H]1[C@H]23)S(=O)(=O)c1ccc2nc(NC3CC3)sc2c1`, the IC50 came to 0.9 nM.

`COc1ccc(S(=O)(=O)N(CC(C)C)C[C@@H](O)[C@H](Cc2ccccc2)NC(=O)O[C@H]2C[C@H]3CO[C@H]4OCC[C@@H]2[C@@H]34)cc1` yielded an IC50 of 31 nM. This IC50 lies about 34-fold higher than the previous one.

For the next test, the system named is Human immunodeficiency virus 1. In words: Antiviral activity against wild type HIV1 NL4-3 infected in human MT4 cells assessed as reduction in p24 Gag protein production after 7 days by chemiluminescent enzyme immunoassay. The format is functional, organism-based. The conditions noted are these: Human immunodeficiency virus 1, NL4-3, MT4, 168 h.
`CC(C)CN(C[C@@H](O)[C@H](Cc1cc(F)cc(F)c1)NC(=O)O[C@@H]1C[C@@H]2CO[C@@H]3OCC[C@H]1[C@H]23)S(=O)(=O)c1ccc2nc(NC3CC3)sc2c1`: the EC50 – broadly, the midpoint of the concentration-response curve – is 1.2 nM.

In the next test the test system is Human immunodeficiency virus 1. The test can be described thus: Antiviral activity against ATV resistant HIV1 harboring protease L23I/E34Q/K43I/M46I/I50L/G51A/L63P/A71V/V82A/T91A mutant infected in human MT4 cells assessed as reduction in p24 Gag protein production after 7 days by chemiluminescent enzyme immunoassay. The format is functional, organism-based. The note with it: Human immunodeficiency virus 1, MT4, 168 h. Summed up:
(§1)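 Variants had been selected by passaging HIV-1 NL4-3 in MT-4 cells under increasing PI concentrations (up to 5 μM). Assays were run in duplicate; values are means (± S.D.) of two independent experiments.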
Take `CC(C)CN(C[C@@H](O)[C@H](Cc1cc(F)cc(F)c1)NC(=O)O[C@@H]1C[C@@H]2CO[C@@H]3OCC[C@H]1[C@H]23)S(=O)(=O)c1ccc2nc(NC3CC3)sc2c1`: the EC50 was found to be 0.6 nM.

In the next test the test system is Human immunodeficiency virus 1. In words: Antiviral activity against LPV resistant HIV1 harboring protease L10F/[…]I54V/V82A mutant infected in human MT4 cells assessed as reduction in p24 Gag protein production after 7 days by chemiluminescent enzyme immunoassay. Type of test: functional, organism-based. The conditions noted are these: Human immunodeficiency virus 1, MT4, 168 h. Summed up: as §1
Regarding `CC(C)CN(C[C@@H](O)[C@H](Cc1cc(F)cc(F)c1)NC(=O)O[C@@H]1C[C@@H]2CO[C@@H]3OCC[C@H]1[C@H]23)S(=O)(=O)c1ccc2nc(NC3CC3)sc2c1`, the EC50 came to 2 nM.

The subject of a further test is Human immunodeficiency virus 1. In words: Antiviral activity against APV resistant HIV1 harboring protease L10F/M46I/I50V/I85V mutant infected in human MT4 cells assessed as reduction in p24 Gag protein production after 7 days by chemiluminescent enzyme immunoassay. Type of test: functional, organism-based. The conditions noted are these: Human immunodeficiency virus 1, MT4, 168 h. Summed up: as §1
On to `CC(C)CN(C[C@@H](O)[C@H](Cc1cc(F)cc(F)c1)NC(=O)O[C@@H]1C[C@@H]2CO[C@@H]3OCC[C@H]1[C@H]23)S(=O)(=O)c1ccc2nc(NC3CC3)sc2c1`, for which the EC50 came out at 0.3 nM.

A further test concerns Human immunodeficiency virus 1. The test can be described thus: Resistance index, ratio of EC50 for antiviral activity against ATV resistant HIV1 harboring protease L23I/E34Q/K43I/M46I/I50L/G51A/L63P/A71V/V82A/T91A mutant infected in human MT4 cells to EC50 for antiviral activity against wild type HIV1 NL4-3 infected in human MT4 cells. Type of test: functional.
Conditions: not given
Regarding `CC(C)CN(C[C@@H](O)[C@H](Cc1cc(F)cc(F)c1)NC(=O)O[C@@H]1C[C@@H]2CO[C@@H]3OCC[C@H]1[C@H]23)S(=O)(=O)c1ccc2nc(NC3CC3)sc2c1`, the “Ratio EC50” value came to 0.3.

Another test concerns Human immunodeficiency virus 1. In words: Resistance index, ratio of EC50 for antiviral activity against LPV resistant HIV1 harboring protease L10F/[…]I54V/V82A mutant infected in human MT4 cells to EC50 for antiviral activity against wild type HIV1 NL4-3 infected in human MT4 cells. The format is functional.
Conditions: not given
Consider `CC(C)CN(C[C@@H](O)[C@H](Cc1cc(F)cc(F)c1)NC(=O)O[C@@H]1C[C@@H]2CO[C@@H]3OCC[C@H]1[C@H]23)S(=O)(=O)c1ccc2nc(NC3CC3)sc2c1`, for which the “Ratio EC50” value is given as 1.

The next test deals with Human immunodeficiency virus 1. In words: Resistance index, ratio of EC50 for antiviral activity against APV resistant HIV1 harboring protease L10F/M46I/I50V/I85V mutant infected in human MT4 cells to EC50 for antiviral activity against wild type HIV1 NL4-3 infected in human MT4 cells. The format is functional.
Conditions: not given
Consider `CC(C)CN(C[C@@H](O)[C@H](Cc1cc(F)cc(F)c1)NC(=O)O[C@@H]1C[C@@H]2CO[C@@H]3OCC[C@H]1[C@H]23)S(=O)(=O)c1ccc2nc(NC3CC3)sc2c1`, for which the “Ratio EC50” value is given as 0.2.
